Data published in ChEMBL document CHEMBL1123811, “gem-Diphosphonate and gem-phosphonate-phosphate compounds with specific high density lipoprotein inducing activity” (1987).

Columns and labels:
Type in all cases: functional
[1] = species: Rattus norvegicus; assay: Activity to induce the elevation of phospholipids in plasma lipids of male Wistar rats; design: concentration or dose not given beside the values
Method in brief: (§1)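 Wistar rats on normal diet; groups were vehicle control, an internal-standard diphosphonate, and test compounds. Dosed daily for 4 days; diphosphonates were dissolved in water or suspended in 1% (carboxymethyl)cellulose, 4 mL/kg. On day 5, after overnight fast, rats were killed under ether. EDTA plasma was assayed enzymatically for HDL-C after heparin-CaCl2 precipitation of VLDL/LDL, phospholipids, triglycerides and α/β-cholesterol ratio. Results are given as % of control.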

[2] = species: Rattus norvegicus; assay: Activity to induce the elevation of HDL(High Density Lipoproteins)-Cholesterol in plasma lipids of male Wistar rats; design: concentration or dose not given beside the values; method in brief: as §1
[3] = species: Rattus norvegicus; assay: Activity to induce the elevation of alpha/beta cholesterol ratio in plasma lipids of male Wistar rats; design: concentration or dose not given beside the values; method in brief: as §1
[4] = species: Rattus norvegicus; assay: Activity to induce the elevation of triglycerides in plasma lipids of male Wistar rats; design: concentration or dose not given beside the values; method in brief: as §1
[5] = species: Rattus norvegicus; assay: Activity to induce the elevation of phospholipids of male Wistar rats; design: concentration or dose not given beside the values; method in brief: as §1
[6] = species: Rattus norvegicus; assay: Activity to induce the elevation of alpha/beta cholesterol ratio of male Wistar rats; design: concentration or dose not given beside the values; method in brief: as §1
[7] = species: Rattus norvegicus; assay: Activity to induce the elevation of triglycerides of male Wistar rats; design: concentration or dose not given beside the values; method in brief: as §1
[8] = species: Rattus norvegicus; assay: Activity to induce the elevation of HDL(High Density Lipoproteins)-Cholesterol of male Wistar rats; design: concentration or dose not given beside the values; method in brief: as §1
[9] = test system: Rattus norvegicus; assay: Activity to induce the elevation of triglycerides in plasma lipids of male Wistar rats after po administration of 100 mg/kg/day
Method in brief: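 Daily dosing of normal-diet Wistar rats ran for 4 days, with sacrifice on day 5 after an overnight fast. Plasma was collected by decapitation into EDTA. Total triglycerides were measured enzymatically and expressed as % change relative to the vehicle control group.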

[10] = test system: Rattus norvegicus; assay: Activity to induce the elevation of phospholipids in plasma lipids of male Wistar rats after po administration of 100 mg/kg/day
Method in brief: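 Normal-diet Wistar rats were given the test agent once daily for 4 days and killed on day 5 after an overnight fast. Total plasma phospholipids (EDTA plasma) were measured chemically by the molybdate/vanadate reaction or enzymatically (phospholipid B test). Values are % of vehicle controls.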

[11] = test system: Rattus norvegicus; assay: Activity to induce the elevation of alpha/beta cholesterol ratio in plasma lipids of male Wistar rats after po administration of 100 mg/kg/day
Method in brief: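 Rats (Wistar, normal diet) were treated daily for 4 days and fasted overnight, and EDTA plasma was taken on day 5. Total cholesterol was measured enzymatically, and β-lipoprotein cholesterol after heparin-CaCl2 precipitation. The α/β-cholesterol ratio is reported as % change from vehicle-treated controls.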

[12] = test system: Rattus norvegicus; assay: Activity to induce the elevation of HDL(High Density Lipoproteins)-Cholesterol in plasma lipids of male Wistar rats after po administration of 100 mg/kg/day
Method in brief: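 Wistar rats on a normal diet were dosed daily for 4 days at the dose and route given. On day 5, after an overnight fast, they were killed under ether and blood was taken by decapitation into EDTA. Plasma HDL cholesterol was measured after heparin-CaCl2 precipitation of VLDL/LDL and is expressed as % change versus a vehicle control group.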

Row | Structure (SMILES) | Plasma phospholipids, % change versus control [5] | Percent change in alpha/beta cholesterol ratio versus control [6] | Percent change in plasma triglycerides versus control [7] | HDL-cholesterol change relative to control (%) [8] | also measured
1 | CCOP(=O)(OCC)C(Cl)(CCCc1ccccc1)P(=O)(OCC)OCC |  |  |  |  | Control [1]: 27%; Control [2]: -2%; Control [3]: -23%; Control [4]: -4%
2 | COP(=O)(OC)C(O)(c1ccc(Cl)cc1)P(=O)(OC)OC | 19% | 130% | 15% | 44% | 
3 | COP(=O)(OC)OC(c1ccc2ccccc2c1)P(=O)(OC)OC (stereo unspecified) | 27% | 134% | 28% | 47% | 
4 | COP(=O)(OC)OC(C(C)(C)c1ccccc1)P(=O)(OC)OC (stereo unspecified) | 15% | 25% | 36% | 33% | 
5 | COP(=O)(OC)OC(c1cccc(Br)c1)P(=O)(OC)OC (stereo unspecified) | 3% | 71% | 14% | 28% | 
6 | CCOP(=O)(OCC)OC(c1ccc(Cl)cc1)P(=O)(OCC)OCC (stereo unspecified) | 16% | -6% | 8% | 15% | 
7 | COP(=O)(OC)OC(C(C)(C)Cc1ccc(Cl)cc1)P(=O)(OC)OC (stereo unspecified) | -27% | -38% | -19% | -30% | 
8 | COP(=O)(OC)C(Cc1ccccc1)P(=O)(OC)OC | 25% | 22% | -3% | 32% | 
9 | CC(C)OP(=O)(OC(C)C)C(Cc1ccc(Cl)cc1)P(=O)(OC(C)C)OC(C)C | 13% | -1% | 19% | 12% | 
10 | COP(=O)(OC)C(CCCc1ccccc1)P(=O)(OC)OC | 33% | 49% | 42% | 52% | 
11 | COP(=O)(OC)OC(c1cc(C)ccc1C)P(=O)(OC)OC (stereo unspecified) | -16% | 15% | -3% | 10% | 
12 | CCCCCCCCCCCCCCOc1ccc(CC(P(=O)(OCC)OCC)P(=O)(OCC)OCC)cc1 |  |  |  |  | Control [1]: -4%; Control [2]: 27%; Control [3]: -28%; Control [4]: -27%
13 | CCCCCCCCCCCCCCCC(O)(P(=O)(OC)OC)P(=O)(OC)OC |  |  |  |  | Control [1]: 4%; Control [2]: -3%; Control [3]: -38%; Control [4]: 14%
14 | CCOP(=O)(OCC)C(CCc1ccccc1)P(=O)(OCC)OCC | 16% | 74% | 11% | 41% | 
15 | O=P(O)(O)C(CCCOc1ccccc1)P(=O)(O)O | -6% | -57% | -7% | -18% | 
16 | COP(=O)(OC)C(Cl)(CCCOc1ccccc1)P(=O)(OC)OC |  |  |  |  | Control [1]: 15%; Control [2]: 57%; Control [3]: -42%; Control [4]: -3%
17 | COP(=O)(OC)OC(CC(C)(C)C)P(=O)(OC)OC (stereo unspecified) | 18% | 44% | -9% | 47% | 
18 | COP(=O)(O)C(CCCc1ccccc1)P(=O)(O)OC (stereo unspecified) | 11% | -23% | 9% | -9% | 
19 | COP(=O)(OC)C(O)(c1ccc(F)cc1)P(=O)(OC)OC | 3% | 64% | 27% | 23% | 
20 | O=P(O)(O)C(Cc1ccccc1)P(=O)(O)O | 3% | -10% | -11% | -8% | 
21 | COP(=O)(O)C(Cc1ccc(Cl)cc1)P(=O)(O)OC (stereo unspecified) | 6% | -20% | -30% | 27% | 
22 | COP(=O)(OC)C(Cl)(Cc1ccc(Cl)cc1)P(=O)(OC)OC |  |  |  |  | Control [1]: 7%; Control [2]: 10%; Control [3]: 81%; Control [4]: 11%
23 | COP(=O)(OC)OC(c1ccc(C(F)(F)F)cc1)P(=O)(OC)OC (stereo unspecified) | 3% | 29% | 4% | 22% | 
24 | COP(=O)(OC)OC(c1ccc(F)cc1)P(=O)(OC)OC (stereo unspecified) | 2% | 81% | -9% | 40% | 
25 | COP(=O)(OC)C(Cl)(CCCc1ccccc1)P(=O)(OC)OC |  |  |  |  | Control [1]: 24%; Control [2]: 26%; Control [3]: -9%; Control [4]: -36%
26 | CCCCCCCCCCCCCCOc1ccc(CC(P(=O)(OC)OC)P(=O)(OC)OC)cc1 |  |  |  |  | Control [1]: 10%; Control [2]: 20%; Control [3]: 14%; Control [4]: 4%
27 | CCOP(=O)(OCC)C(Cc1ccccc1)P(=O)(OCC)OCC | 5% | 28% | -47% | 5% | 
28 | CCOC(=O)C(C)(C)Oc1ccc(Cl)cc1 [CLOFIBRATE] |  |  |  |  | Control [9]: 28%; Control [10]: -22%; Control [11]: -53%; Control [12]: -34%
29 | CC(C)OC(=O)C(C)(C)Oc1ccc(C(=O)c2ccc(Cl)cc2)cc1 [FENOFIBRATE] |  |  |  |  | Control [9]: 12%; Control [10]: -19%; Control [11]: -80%; Control [12]: -45%
